Experimental findings from PubChem BioAssay AID588751 (Vanderbilt Specialized Chemistry Center, 2011) are described below.

This test concerns the target Muscarinic acetylcholine receptor M4 (Rattus norvegicus) (UniProt P08485). As to the kind of experiment: ACh potentiation at rat M4, late-stage follow-up, counter-screen for M4 PAM project, CHO Gqi5 cells, calcium (AID 588751). As to conditions: calcium fluorescence, ACh EC20. The method in brief: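 Test system: CHO cells stably co-expressing rat M4 receptor and chimeric Gqi5. Also added: acetylcholine at EC20, then acetylcholine at EC80. Dosing: compound concentration-response series, 0.3% DMSO final. Incubation: 144 s compound, 86 s between ACh additions, 37 °C. Technique: kinetic calcium fluorescence with Fluo-4 dye.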
For orientation: A counterscreen serves to expose hits that act by an unwanted route or on another target.

Sequence of Muscarinic acetylcholine receptor M4 (Rattus norvegicus) (P08485 whole entry, looked up): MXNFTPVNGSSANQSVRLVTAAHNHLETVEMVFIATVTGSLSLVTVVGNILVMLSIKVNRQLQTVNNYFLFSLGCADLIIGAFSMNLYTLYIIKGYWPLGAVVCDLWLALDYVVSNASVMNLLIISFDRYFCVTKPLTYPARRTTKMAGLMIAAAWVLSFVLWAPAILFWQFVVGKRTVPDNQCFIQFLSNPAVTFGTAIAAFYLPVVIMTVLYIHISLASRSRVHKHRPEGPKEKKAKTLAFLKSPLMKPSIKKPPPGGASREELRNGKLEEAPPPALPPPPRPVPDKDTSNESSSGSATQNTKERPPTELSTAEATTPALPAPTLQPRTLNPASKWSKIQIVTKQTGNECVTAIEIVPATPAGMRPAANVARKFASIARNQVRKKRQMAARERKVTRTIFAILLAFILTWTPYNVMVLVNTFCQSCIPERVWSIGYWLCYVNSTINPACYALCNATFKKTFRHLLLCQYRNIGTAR

A word on the EC50: it is the concentration that produces a half-maximal response. On to `Cc1nc2sc(C(=O)NCc3cccnc3)c(N)c2c(C)c1Cl`, for which the EC50 was 272 nM.
The result for `Cc1nc2sc(C(=O)NCc3ccc4c(c3)OCO4)c(N)c2c(C)c1Cl` reads 61.6 nM; that for `Cc1nc2sc(C(=O)NCc3cccc(F)c3F)c(N)c2c(C)c1Cl`, 114 nM.
Then `Cc1nc2sc(C(=O)NCc3ccncc3)c(N)c2c(C)c1Cl`, with 173 nM; and `Cc1nc2sc(C(=O)NCCc3ccncc3)c(N)c2c(C)c1Cl`, with 229 nM.
With `Cc1nc2sc(C(=O)NCc3ccncn3)c(N)c2c(C)c1Cl`, the concentration for a half-maximal effect (EC50) was 527 nM.
The result for `Cc1nc2sc(C(=O)NCc3ccccc3)c(N)c2c(C)c1Cl` reads 126 nM.
As to `Cc1nc2sc(C(=O)NC3CC3)c(N)c2c(C)c1Cl`, the EC50 was 151 nM.
Then `Cc1nc2sc(C(=O)NCc3nccs3)c(N)c2c(C)c1Cl`, with 187 nM.
